Experimental data as given in ChEMBL document CHEMBL4425095, “Novel Cephalosporins Selectively Active on Nonreplicating Mycobacterium tuberculosis” (J Med Chem, 2016).
Converted amounts (≈) assume the structure as drawn. The source made the active and inactive calls. The calls are words filed in the database; no cut-off is given here.

What was measured:
[1] = Cytotoxicity against human HepG2 cells assessed as reduction in cell viability after 2 days by Celltiter-Glo reagent based assay; conditions: read-out: LD50
Outline: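 HepG2 cells in DMEM with 10% FBS, pyruvate, glutamine and nonessential amino acids. Seeded at 3000 cells/well and exposed 2 days to compound or vehicle (≤1% DMSO final). Reported as LD50.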

[2] = Stability in pH 7.4 phosphate buffer solution assessed as parent compound remaining at 5 to 50 ug/ml at 37 degC measured every 12 hrs up to 144 hrs by LC-MS analysis; format: physicochemical
Outline: (§1)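 Compound at 50 μg/mL in cell-free PBS pH 7.4, or nonreplicating medium pH 5.0 (BSA, tyloxapol, lysine, pantothenate omitted) with or without 0.5 mM NaNO2. Poorly soluble compounds at 5 μg/mL in 50:50 acetonitrile mixtures, pH readjusted to 5.0.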

[3] = Stability in pH 5 non-replicating medium assessed as parent compound remaining at 5 to 50 ug/ml at 37 degC measured every 12 hrs up to 144 hrs by LC-MS analysis; format: physicochemical; conditions: buffer; outline: as §1
[4] = Stability in pH 5 non-replicating medium containing 0.5 mM NaNO2 assessed as parent compound remaining at 5 to 50 ug/ml at 37 degC measured every 12 hrs up to 144 hrs by LC-MS analysis; format: physicochemical; conditions: buffer; outline: as §1
[5] = tested on: Mycobacterium tuberculosis; assay: Bactericidal activity against wild-type replicating Mycobacterium tuberculosis H37Rv assessed as reduction in CFU in presence of beta-lactamase inhibitor clavulanate; format: functional, organism-based
[6] = tested on: Mycobacterium tuberculosis; assay: Bactericidal activity against wild-type non-replicating Mycobacterium tuberculosis H37Rv multi-stress model at 0.1 to 100 ug/ml incubated for 7 days measured at OD580 = 0.01 by charcoal agar resazurin assay; format: functional, organism-based
[7] = tested on: Mycobacterium tuberculosis; assay: Bactericidal activity against wild-type non-replicating Mycobacterium tuberculosis H37Rv multi-stress model incubated for 7 days measured at OD580 = 0.01 by charcoal agar resazurin assay; format: functional, organism-based
Outline: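 Nonreplicating wild-type H37Rv at OD580 0.1 or 0.01 treated 7 days with or without 0.5 mM NaNO2. 10 μL spotted onto 7H11-OADC-charcoal agar and incubated 7–10 days at 37 °C. Developed with Alamar blue:Tween80 1:1 for 1 h; fluorescence read at ex 530/em 590. Complete loss of fluorescence taken as ≥2–3 log10 CFU reduction.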

[8] = tested on: Mycobacterium tuberculosis; assay: Bactericidal activity against wild-type non-replicating Mycobacterium tuberculosis H37Rv at 1 to 100 ug/ml incubated for 7 days measured at OD580 = 0.1 in presence of up to 0.5 mM NaNO2; format: functional, organism-based
Outline: (§2)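 Wild-type H37Rv resuspended at OD580 0.1 in nonreplicating medium with NaNO2 at 0–1 mM, one plate per nitrite level. Exposed to compound for 7 days, then standard outgrowth assay to estimate survivors.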

[9] = tested on: Mycobacterium tuberculosis; assay: Bactericidal activity against wild-type non-replicating Mycobacterium tuberculosis H37Rv at 1 to 100 ug/ml incubated for 7 days measured at OD580 = 0.1 in presence of 1 mM NaNO2; format: functional, organism-based; outline: as §2

SMILES	CC50 at 48 h [1]	other results
COC(=O)C1=C(C)CS[C@@H]2[C@H](NC(=O)CCc3ccc(OC)cc3)C(=O)N12	> 100 µg/mL	–
CCCCOC(=O)C1=C(C)CS[C@@H]2[C@H](NC(=O)COc3ccc(OC)cc3)C(=O)N12	> 100 µg/mL	–
C#CCOC(=O)C1=C(C)CS[C@@H]2[C@H](NC(=O)COc3ccc(Cl)cc3)C(=O)N12	63.4 µg/mL (≈ 151 µM)	–
COc1ccc(CC(=O)N[C@@H]2C(=O)N3C(c4nc(C)no4)=C(C)CS[C@H]23)cc1	> 100 µg/mL	–
CCCOC(=O)C1=C(C)CS[C@@H]2[C@H](NC(=O)CCc3ccccc3)C(=O)N12	> 100 µg/mL	–
C#CCNC(=O)C1=C(C)CS[C@@H]2[C@H](NC(=O)COc3ccccc3)C(=O)N12	> 100 µg/mL	–
COc1ccc(OCC(=O)N[C@@H]2C(=O)N3C(C(=O)OCc4ccccc4)=C(C)CS[C@H]23)cc1	> 100 µg/mL	–
CCCN[C@@H]1C(=O)N2C(C(=O)OCCC)=C(C)CS[C@H]12	> 100 µg/mL	Stability [2]: 100%; Stability [3]: 100%; Stability [4]: 40%; Activity [5]: inactive
CCCc1noc(C2=C(C)CS[C@@H]3[C@H](NC(=O)CCc4ccccc4Cl)C(=O)N23)n1	> 100 µg/mL	–
CC1=C(c2nc(C)no2)N2C(=O)[C@@H](NC(=O)Cc3ccc(Cl)cc3)[C@H]2SC1	> 100 µg/mL	–
CCCCOc1ccc(CCC(=O)N[C@@H]2C(=O)N3C(c4nc(CCC)no4)=C(C)CS[C@H]23)cc1	> 100 µg/mL	–
CC1=C(C(=O)O)N2C(=O)[C@@H](NC(=O)c3ccc(Cl)cc3)[C@H]2SC1	> 100 µg/mL	–
CCCc1noc(C2=C(C)CS[C@@H]3[C@H](NC(=O)CCc4ccc(Cl)cc4)C(=O)N23)n1	> 100 µg/mL	–
CC1=C(c2nc(C)no2)N2C(=O)[C@@H](NC(=O)OCC(C)(C)C)[C@H]2SC1	> 100 µg/mL	–
CC1=C(C(=O)O)N2C(=O)[C@@H](NC(=O)Cc3ccc(Cl)cc3)[C@H]2SC1	> 100 µg/mL	–
CC1=C(c2nc(C)no2)N2C(=O)[C@@H](NC(=O)Cc3ccccc3)[C@H]2SC1	> 100 µg/mL	–
CC1=C(c2nc(C)no2)N2C(=O)[C@@H](NC(=O)[C@H](N)c3ccccc3)[C@H]2SC1	> 100 µg/mL	–
COC(=O)C1=C(C)CS[C@@H]2[C@H](NC(=O)COc3ccccc3)C(=O)N12	> 100 µg/mL	–
CC1=C(c2nc(C)no2)N2C(=O)[C@@H](NC(=O)COc3ccc(Cl)cc3)[C@H]2SC1	19.5 µg/mL (≈ 46.4 µM)	Activity [6]: Active
CCOC(=O)C1=C(C)CS[C@@H]2[C@H](NC(=O)COc3ccc(OC)cc3)C(=O)N12	> 100 µg/mL	–
CC1=C(C(=O)O)N2C(=O)[C@@H](NC(=O)CCc3ccc(Br)cc3)[C@H]2SC1	> 100 µg/mL	–
CCCc1noc(C2=C(C)CS[C@@H]3[C@H](NC(=O)c4ccc(Cl)cc4)C(=O)N23)n1	> 100 µg/mL	Activity [6]: Active

SMILES	CC50 at 48 h [1]	other results
CCCc1noc(C2=C(C)CS[C@@H]3[C@H](NC(=O)CCc4ccc(F)cc4)C(=O)N23)n1	> 100 µg/mL	–
CCCc1noc(C2=C(C)CS[C@@H]3[C@H](NC(=O)COc4ccc(Cl)cc4)C(=O)N23)n1	64.3 µg/mL (≈ 143 µM)	Activity [6]: Active
COC(=O)C1=C(C)CS[C@@H]2[C@H](NC(=O)COc3ccc(Cl)cc3)C(=O)N12	> 100 µg/mL	–
CC1=C(C(=O)O)N2C(=O)[C@@H](NC(=O)[C@H](N)c3ccccc3)[C@H]2SC1 [CEPHALEXIN ANHYDROUS]	–	Activity [7]: inactive
COc1ccc(CCC(=O)N[C@@H]2C(=O)N3C(C(=O)OCc4ccccc4)=C(C)CS[C@H]23)cc1	> 100 µg/mL	–
C=CC1=C(C(=O)O)N2C(=O)[C@@H](NC(=O)/C(=N\O)c3csc(N)n3)[C@H]2SC1	> 100 µg/mL	–
CC1=C(c2nc(C)no2)N2C(=O)[C@@H](NC(=O)OCC(Cl)(Cl)Cl)[C@H]2SC1	> 100 µg/mL	Activity [6]: Active
CC(=O)OCC1=C(C(=O)O)N2C(=O)[C@@H](NC(=O)Cc3cccs3)[C@H]2SC1 [CEPHALOTHIN]	> 100 µg/mL	–
CCCc1noc(C2=C(C)CS[C@@H]3[C@H](NC(=O)Cc4ccc(C)cc4)C(=O)N23)n1	> 100 µg/mL	–
CCSC(=O)N[C@@H]1C(=O)N2C(c3nc(C)no3)=C(C)CS[C@H]12	> 100 µg/mL	–
CC1=C(C(=O)OCc2ccccc2)N2C(=O)[C@@H](NC(=O)COc3ccc(Cl)cc3)[C@H]2SC1	> 100 µg/mL	–
C#CCOC(=O)C1=C(C)CS[C@@H]2[C@H](NC(=O)CCc3ccc(Cl)cc3)C(=O)N12	> 100 µg/mL	–
CCOC(=O)C1=C(C)CS[C@@H]2[C@H](NC(=O)COc3ccc(Cl)cc3)C(=O)N12	41 µg/mL (≈ 99.8 µM)	–
CCCCOC(=O)C1=C(C)CS[C@@H]2[C@H](NC(=O)CCc3ccc(Cl)cc3)C(=O)N12	> 100 µg/mL	–
C#CCOC(=O)C1=C(C)CS[C@@H]2[C@H](NC(=O)CCc3ccccc3)C(=O)N12	> 100 µg/mL	–
CCCOC(=O)C1=C(C)CS[C@@H]2[C@H](NC(=O)COc3ccc(OC)cc3)C(=O)N12	> 100 µg/mL	–
CCCc1noc(C2=C(C)CS[C@@H]3[C@H](NC(=O)CCc4ccc(C)cc4)C(=O)N23)n1	> 100 µg/mL	–
CCCOC(=O)C1=C(C)CS[C@@H]2[C@H](NC(=O)[C@H](N)c3ccccc3)C(=O)N12	> 100 µg/mL	–
CCCOC(=O)C1=C(C)CS[C@@H]2[C@H](NC(=O)CCc3ccc(OC)cc3)C(=O)N12	> 100 µg/mL	–
COc1ccc(CCC(=O)N[C@@H]2C(=O)N3C(c4nc(C)no4)=C(C)CS[C@H]23)cc1	> 100 µg/mL	–
CCCc1noc(C2=C(C)CS[C@@H]3[C@H](NC(=O)CCc4ccc(OC)cc4)C(=O)N23)n1	> 100 µg/mL	Activity [6]: Active
CC1=C(c2nc(C)no2)N2C(=O)[C@@H](NC(=O)Cc3ccc(Cl)c(Cl)c3)[C@H]2SC1	18.9 µg/mL (≈ 42.9 µM)	–

SMILES	CC50 at 48 h [1]	other results
CCCOC(=O)C1=C(C)CS[C@@H]2[C@H](NC(=O)COc3ccc(Cl)cc3)C(=O)N12	49.2 µg/mL (≈ 116 µM)	–
CCOC(=O)C1=C(C)CS[C@@H]2[C@H](NC(=O)CCc3ccccc3)C(=O)N12	> 100 µg/mL	–
CCCc1noc(C2=C(C)CS[C@@H]3[C@H](NC(=O)Cc4ccc(Cl)cc4)C(=O)N23)n1	20.6 µg/mL (≈ 47.6 µM)	–
CC1=C(c2nc(C)no2)N2C(=O)[C@@H](NC(=O)Cc3ccc(C)cc3)[C@H]2SC1	> 100 µg/mL	–
CC1=C(c2nc(C)no2)N2C(=O)[C@@H](NC(=O)OC(C)(C)C)[C@H]2SC1	> 100 µg/mL	–
COC(=O)C1=C(C)CS[C@@H]2[C@H](NC(=O)COc3ccc(OC)cc3)C(=O)N12	> 100 µg/mL	–
COC(=O)C1=C(C)CS[C@@H]2[C@H](NC(=O)CCc3ccccc3)C(=O)N12	> 100 µg/mL	–
CCCc1noc(C2=C(C)CS[C@@H]3[C@H](NC(=O)Cc4ccccc4)C(=O)N23)n1	> 100 µg/mL	–
CCCCOC(=O)C1C(C)=CS[C@@H]2[C@H](NC(=O)COc3ccccc3)C(=O)N12 (some centres not stated)	61.8 µg/mL (≈ 153 µM)	–
CC1=CS[C@@H]2[C@H](NC(=O)COc3ccccc3)C(=O)N2[C@H]1CO	> 100 µg/mL	–
CCCCOC(=O)C1=C(C)CS[C@@H]2[C@H](NC(=O)CCc3ccccc3)C(=O)N12	> 100 µg/mL	Activity [6]: Active
CCOC(=O)C1=C(C)CS[C@@H]2[C@H](NC(=O)CCc3ccc(OC)cc3)C(=O)N12	> 100 µg/mL	Activity [6]: Active
COC(=O)C1=C(C)CS[C@@H]2[C@H](NC(=O)[C@H](N)c3ccccc3)C(=O)N12	> 100 µg/mL	–
CCCCOC(=O)C1=C(C)CS[C@@H]2[C@H](NC(=O)COc3ccc(Cl)cc3)C(=O)N12	> 100 µg/mL	–
CCCc1noc(C2=C(C)CS[C@@H]3[C@H](NC(=O)Cc4ccc(OC)cc4)C(=O)N23)n1	72.4 µg/mL (≈ 169 µM)	–
CCCOC(=O)C1C(C)=CS[C@@H]2[C@H](NC(=O)CCc3ccc(OC)cc3)C(=O)N12 (some centres not stated)	> 100 µg/mL	–
CO[C@H]1/C=C/O[C@@]2(C)Oc3c(C)c(O)c4c(O)c(c(/C=N/N5CCN(C)CC5)c(O)c4c3C2=O)NC(=O)/C(C)=C\C=C\[C@H](C)[C@H](O)[C@@H](C)[C@@H](O)[C@@H](C)[C@H](OC(C)=O)[C@@H]1C	–	Activity [8]: inactive; Activity [9]: Active
CCOC(=O)C1=C(C)CS[C@@H]2[C@H](NC(=O)COc3ccccc3)C(=O)N12	> 100 µg/mL	–
CCCCOC(=O)C1=C(C)CS[C@@H]2[C@H](NC(=O)CCc3ccc(OC)cc3)C(=O)N12	> 100 µg/mL	–
CCCOC(=O)N[C@@H]1C(=O)N2C(C(=O)OCCC)=C(C)CS[C@H]12	> 100 µg/mL	Stability [2]: 80%; Stability [3]: 100%; Stability [4]: 100%; Activity [5]: inactive
CCCCOc1ccc(CCC(=O)N[C@@H]2C(=O)N3C(c4nc(C)no4)=C(C)CS[C@H]23)cc1	74.4 µg/mL (≈ 163 µM)	–
COC(=O)C1=C(C)CS[C@@H]2[C@H](NC(=O)[C@@H](c3ccccc3)N(C)C)C(=O)N12	> 100 µg/mL	–
